Consider 69 compounds from ChEMBL document CHEMBL4513216, “Probing the Open Global Health Chemical Diversity Library for Multistage-Active Starting Points for Next-Generation Antimalarials” (ACS Infect Dis, 2020).

The data set in a line: Toxicity liver stage against HepG2, at 10uM. The data set is classed as cell-based. On the set-up: test concentration 10 uM, cell line HepG2-A16-CD81EGFP. Conditions: human, HepG2-A16-CD81EGFP cells; read-out: INHIBITION
The method, boiled down: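 Uninfected HepG2-A16-CD81EGFP cells, 3 × 10^3 per well, 1536-well, plated on prespotted compound at 10 μM final, parasite-free screening media added to match infected plates; puromycin 10 μM positive, DMSO 0.5% negative; run in parallel with 48 h PbLuc assay at 37 °C, 5% CO2; viability by CellTiter-Glo luminescence, normalized to controls.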

As for `Cc1cccc(-n2cc(C(=O)N3CCCC(n4ccnc4)C3)nn2)c1` (centres undefined), the cytotoxicity at 10 µM worked out at 5.39%.

Consider `O=C(C1CC1)N1C[C@H]2CCCN(S(=O)(=O)c3ccc4c(c3)CCC4)[C@H]2C1`, for which the cytotoxicity at 10 µM was 8.52%.

Turning to `COc1ccc(N(C)C(=O)C2CN(C)CCO2)cc1F` (centres undefined), the cytotoxicity at 10 µM was -41.8%.

`CCOc1cccc(CNC2CCCN(Cc3noc(C)n3)C2)c1` (centres undefined): the cytotoxicity at 10 µM is -2.3%.

As for `CCc1noc(C)c1C(=O)N(C)Cc1ncc(C)c(OC)c1C`, the cytotoxicity at 10 µM is -1.06%.

Consider `Cc1ccc2c(c1)C1(CCNCC1)CN2C(=O)C(C)C`, for which the cytotoxicity at 10 µM is -77%.

As for `CCn1cc(C(=O)N(C)[C@@H]2CC[C@@H](N3CCCC3)[C@@H]2O)c(C)n1`, the cytotoxicity at 10 µM is 5.92%.

For `COc1ccc(Cl)cc1C(=O)N1CCCC(c2cc(C)[nH]n2)C1` (centres undefined), the cytotoxicity at 10 µM is -10.1%.

Consider `CN1C(=O)CCN(C(=O)C2CC=CC2)c2ccccc21`, for which the cytotoxicity at 10 µM turned out to be 8.96%.

As for `O=C(Cc1cccc(F)c1)N1CCc2ncnc(NC3CCC3)c2CC1`, the cytotoxicity at 10 µM was -105%.

Consider `C[C@H]1C[C@H]2CN(C(=O)CC3CC3)CC[C@H]2O1`, for which the cytotoxicity at 10 µM was -67.8%.

For `CCNC(=O)C1CCCN1S(=O)(=O)c1sc(=O)[nH]c1C` (centres undefined), the cytotoxicity at 10 µM came to 1.34%.

In the case of `COc1cc(CN2CCCC(Nc3cccc(F)c3)C2)cc(OC)c1O` (centres undefined), the cytotoxicity at 10 µM is 1.66%.

With `CN1C(=O)CC(C(=O)O)C12CCN(c1ccc3ccccc3n1)CC2` (centres undefined), the cytotoxicity at 10 µM turned out to be 1.21%.

On to `Cn1ccnc1CN1CCCN(C(=O)COCC2CC2)CC1`, for which the cytotoxicity at 10 µM is -11.8%.

As to `COc1ccc2[nH]cc(C(=O)N3C[C@@H](O)[C@H](N4CCCC4)C3)c2c1`, the cytotoxicity at 10 µM was 2.35%.

Regarding `Cc1oncc1C(=O)N1CC2CC1(C(=O)NCc1ccco1)C2`, the cytotoxicity at 10 µM came to 4.76%.

Consider `O=C(C1CCOC1)N1CCC2(CCN(Cc3nccs3)C2)CC1` (centres undefined), for which the cytotoxicity at 10 µM is -74.8%.

Take `CCOC1CCN(CC(=O)Nc2oc(C)c3c(C)n[nH]c(=O)c23)CC1`: the cytotoxicity at 10 µM is -14.4%.

Consider `CCc1nc(CN2CCCC(N(C)CCn3cccn3)C2)no1` (centres undefined), for which the cytotoxicity at 10 µM was -11.5%.

Take `CCC(=O)N1CCC(c2nnc(Cn3cccn3)n2C2CC2)CC1`: the cytotoxicity at 10 µM was -12.6%.

Regarding `Cc1nn(C)c(Cl)c1C1CCCN1Cc1nnc(C2CC2)n1C` (centres undefined), the cytotoxicity at 10 µM is -2.24%.

In the case of `Cc1cc(C(=O)NCCC(C)C)ccc1NS(C)(=O)=O`, the cytotoxicity at 10 µM turned out to be 7.04%.

For `CS(=O)(=O)N1CCc2ccc(=O)n(CC3CC3)c2CC1`, the cytotoxicity at 10 µM amounted to 7.25%.

As for `COc1ccc(C2(C(=O)NCc3c(C)ncc4c3CCNC4)CC2)cc1`, the cytotoxicity at 10 µM is -50.7%.

With `COC(=O)c1ccc(N2CCN(C(=O)c3ccc(=O)n(C)c3)CC2)cc1`, the cytotoxicity at 10 µM is -43.9%.

In the case of `CC(C)CC(=O)NC1CC2(CCN(CCF)CC2)Oc2ccccc21` (centres undefined), the cytotoxicity at 10 µM was 1.08%.

Turning to `Cc1ccccc1N1CCN(C(=O)c2cccnc2-n2cncn2)CC1`, the cytotoxicity at 10 µM was 8.35%.

For `O=C(NC[C@@H]1CCCN1)c1cc(COc2cccc(C(F)(F)F)c2)[nH]n1`, the cytotoxicity at 10 µM was -8.31%.

`CCN(C(=O)C1=NN(c2ccccc2)C(=O)CN1)c1ccccc1`: the cytotoxicity at 10 µM worked out at 12%.

Regarding `Cc1cnc(CNC(=O)[C@@]23CCO[C@@H]2CCNC3)cn1`, the cytotoxicity at 10 µM is -108%.

Take `O=C(NCCOc1ccc(Cl)cc1)N1CCS(=O)(=O)CC1`: the cytotoxicity at 10 µM turned out to be 0.89%.

Consider `CCC(O)CN1CCN(C(=O)c2ccn(-c3cccc(F)c3)n2)CC1` (centres undefined), for which the cytotoxicity at 10 µM is -1.65%.

In the case of `Cc1noc(C)c1CNC(=O)NCCOc1ccc(F)cc1F`, the cytotoxicity at 10 µM amounted to 0.409%.

For the compound `CS(=O)(=O)N1CCC(N2CCCC2c2ccccn2)CC1` (centres undefined), the cytotoxicity at 10 µM was -7.65%.

For the compound `Cc1nc(C2CCN(c3ccccc3)CC2)no1`, the cytotoxicity at 10 µM is -28.4%.

Take `COc1c(C2CCCN2C(=O)c2cccnc2N(C)C)c(C)nn1C` (centres undefined): the cytotoxicity at 10 µM is -7.62%.

As to `Cc1nc(CNCc2ccc(N3CCN(C)CC3)nc2)cs1`, the cytotoxicity at 10 µM was -5.33%.

With `Cc1cc(-c2cnc(N3CCCCCC3)nc2-c2cccnc2C)on1`, the cytotoxicity at 10 µM was -8.75%.

As to `O=C1NCCCCC1NCc1csc(-c2ccccn2)n1` (centres undefined), the cytotoxicity at 10 µM turned out to be 7.5%.

Take `CCS(=O)(=O)N1Cc2nnn(C)c2C(COCCN(C)C)C1` (centres undefined): the cytotoxicity at 10 µM was determined as 1.55%.

`COc1coc(CN2CCCC(CCc3c(F)cccc3F)C2)cc1=O` (centres undefined): the cytotoxicity at 10 µM came to 1.18%.

For `CC(C)c1ccc(OCCNC(=O)CN2CCN(C)CC2C)cc1` (centres undefined), the cytotoxicity at 10 µM was -13.2%.

Regarding `C=C(C)CN(CC)Cc1nc(C(C)(C)C)no1`, the cytotoxicity at 10 µM was -4.57%.

In the case of `COCCN1C[C@@H]2COC[C@@H](CC(=O)NCc3cccnc3)[C@@H]2C1`, the cytotoxicity at 10 µM is 12%.

With `Cn1cc(CCC(=O)N2C[C@H]3CC[C@@H](C2)N(Cc2ccccn2)C3)cn1`, the cytotoxicity at 10 µM was -1.95%.

For `CN(C)[C@@H]1C[C@@H](CO)N(C(=O)Nc2cccc(F)c2F)C1`, the cytotoxicity at 10 µM was -0.103%.

Regarding `CCOC(=O)[C@]12CCCN(Cc3cccs3)C[C@H]1CN(CCOC)C2`, the cytotoxicity at 10 µM stood at 5.13%.

In the case of `Cc1cc(N2CCC(O)(CN(C)C(=O)CCCN)C2)c2cnccc2n1` (centres undefined), the cytotoxicity at 10 µM is -8.65%.

With `O=C(c1c[nH]c(=O)[nH]1)N1CCCC2(CCC(=O)N(C3CCCC3)C2)C1` (centres undefined), the cytotoxicity at 10 µM was -3.74%.

In the case of `O=C(c1cnccn1)N1C[C@@H](OCc2ccncc2)[C@@H]2OCCC[C@@H]21`, the cytotoxicity at 10 µM was -2.91%.

Consider `COc1ccc(-c2noc(-c3ccc(N4CCC[C@H]4CO)nc3)n2)cc1`, for which the cytotoxicity at 10 µM was 11.1%.

As to `Cc1oc(C)c(C(=O)NCc2cccc(NC(=O)CN(C)C)c2)c1C`, the cytotoxicity at 10 µM is -6.54%.

Take `Cc1cccc(Cl)c1NC(=O)Cn1cc(C(=O)O)ccc1=O`: the cytotoxicity at 10 µM is -1.35%.

In the case of `COc1ccccc1CNc1ncc(-c2cc(C)no2)c(C(C)C)n1`, the cytotoxicity at 10 µM came out at 8.49%.

Regarding `c1coc(CN2CCC3(CC2)COCCN(CCN2CCCC2)C3)c1`, the cytotoxicity at 10 µM is -7.82%.

For `CN1C[C@H](O)[C@]2(CCN(Cc3ccc(OC(F)(F)F)cc3)C2)S1(=O)=O`, the cytotoxicity at 10 µM is -5.57%.

In the case of `CC1c2ncc(Cn3cncn3)n2CCN1C(=O)c1ccccn1` (centres undefined), the cytotoxicity at 10 µM was -0.785%.

`CN1CC(c2cc(O)nc(NCc3ccccc3Cl)n2)CC1=O` (centres undefined): the cytotoxicity at 10 µM is -20.2%.

`CCc1cccc(CC)c1NC(=O)c1ccccc1N(C)S(C)(=O)=O`: the cytotoxicity at 10 µM was found to be 11.4%.

Take `Cc1ccccc1C(=O)NCc1ccc(N2CCNC(=O)C2)c(F)c1`: the cytotoxicity at 10 µM was -13.8%.

For `CN(CCO)C[C@@H]1CN(C(=O)c2c(F)cccc2Cl)C[C@@H]1CO`, the cytotoxicity at 10 µM was -9%.

In the case of `COCCN(Cc1ccccc1)c1cc(C)ncn1`, the cytotoxicity at 10 µM amounted to 7.41%.

As for `Cc1ncsc1CN1C[C@@H]2CCCO[C@@H]2[C@H](N(C)C(C)C)C1`, the cytotoxicity at 10 µM is 1.81%.

For the compound `O=C1COC2(CCN(c3ncccn3)CC2)CN1`, the cytotoxicity at 10 µM worked out at 12.9%.

With `COC(C(=O)NCc1c(C)nc2cc(=O)[nH]n2c1C)c1ccccc1` (centres undefined), the cytotoxicity at 10 µM is 0.493%.

With `CN(CC(=O)N1CCCC1c1noc(C2CC2)n1)C1CC1` (centres undefined), the cytotoxicity at 10 µM was determined as 9.62%.

Regarding `COc1ccc(C(=O)N(C)Cc2cccc(C#N)c2)c(OC)c1OC`, the cytotoxicity at 10 µM is -17.1%.

Consider `Cc1ncsc1C(=O)N1CCc2[nH]nc(-c3ccc4c(c3)OCO4)c2C1`, for which the cytotoxicity at 10 µM was -141%.
